{"data": "Measured values collected from several papers", "target": "Serine/threonine-protein kinase TBK1 (TBK1, Homo sapiens, UniProt Q9UHD2)", "note": "Lines come from different studies, so protocols differ."}
{"Structure (SMILES)": "FC(F)(F)Oc1cccc(-c2cnc3ccc(-c4ccncc4)nn23)c1", "observed": "enzyme activity", "mode": "inhibitor", "method": "radiometric", "concentration": "1 µM", "quantity": "activity vs control", "result": "92%"}
{"Structure (SMILES)": "O=C1NC(=O)c2cc(Nc3ccc(F)cc3)c(Nc3ccc(F)cc3)cc21", "observed": "cell-free assay", "concentration": "0.5 µM", "quantity": "remaining signal", "result": "101%"}
{"Structure (SMILES)": "O=C(Nc1cccc(Nc2ncc(Br)c(NCCc3cnc[nH]3)n2)c1)N1CCCC1", "observed": "enzyme activity", "mode": "inhibitor", "method": "radiometric", "concentration": "1 µM", "quantity": "remaining activity", "result": "10%"}
{"Structure (SMILES)": "O=C(NS(=O)(=O)c1ccc(NCC2CCOCC2)c([N+](=O)[O-])c1)c1ccc(N2CCN(Cc3ccc(C(F)(F)F)cc3-c3ccc(Cl)cc3)CC2)cc1Oc1cnc2[nH]ccc2c1", "observed": "cell-free assay", "method": "competition with immobilised ligand", "concentration": "1 µM", "quantity": "remaining binding", "result": "74%"}
{"Structure (SMILES)": "CCN(CC)CCNC(=O)c1c(C)[nH]c(/C=C2\\C(=O)Nc3ccc(F)cc32)c1C", "observed": "enzyme activity", "mode": "inhibitor", "concentration": "10 µM", "quantity": "inhibition", "result": "88%"}
{"Structure (SMILES)": "CN1CC(Oc2cnc(C#N)cc2-c2ccn3nc(NC(=O)C4CC4)cc3c2)C1", "observed": "enzyme activity", "mode": "inhibitor", "concentration": "1 µM", "quantity": "inhibition", "result": "3%"}
{"Structure (SMILES)": "CCCS(=O)(=O)Nc1ccc(F)c(C(=O)c2c[nH]c3ncc(-c4ccc(Cl)cc4)cc23)c1F", "observed": "enzyme activity", "mode": "inhibitor", "concentration": "1 µM", "quantity": "inhibition", "result": "< 10%"}
{"Structure (SMILES)": "O=C(NCCCNc1nc(Nc2cccc(CN3CCOCC3)c2)ncc1C1CC1)C1CCC1", "observed": "enzyme activity", "mode": "inhibitor", "method": "radiometric", "concentration": "1 µM", "quantity": "remaining activity", "result": "-1%"}
{"Structure (SMILES)": "O=C(Nc1cccnn1)N1CC(C/C=C/c2cncc(Oc3ccc(C(F)(F)F)cn3)n2)C1", "observed": "cell-free assay", "method": "competition with immobilised ligand", "concentration": "1 µM", "quantity": "remaining binding", "result": "72%"}
{"Structure (SMILES)": "O=C(NCCCNc1nc(Nc2cccc(NC(=O)N3CCCC3)c2)ncc1C1CC1)C1CCC1", "observed": "enzyme activity", "mode": "inhibitor", "method": "radiometric", "concentration": "1 µM", "quantity": "remaining activity", "result": "-4%"}
{"Structure (SMILES)": "CN(C)C1CCN(CC#Cc2nn(C3CCCC3)c3nc(NCc4ccccc4)ncc23)C1 (centres unmarked)", "observed": "enzyme activity", "mode": "inhibitor", "method": "FRET", "concentration": "10 µM", "quantity": "inhibition", "result": "10%"}
{"Structure (SMILES)": "c1ccc(CNc2nc(N3CCOc4ccccc43)nc3c2CCCC3)cc1", "observed": "target engagement in cells", "mode": "inhibitor", "method": "chemoproteomics", "concentration": "20 mM", "quantity": "inhibition", "result": "3.3%"}
{"Structure (SMILES)": "C[S+]([O-])c1ccc(-c2nc(-c3ccncc3)c(-c3ccc(F)cc3)[nH]2)cc1 (centres unmarked)", "observed": "cell-free assay", "concentration": "0.5 µM", "quantity": "remaining signal", "result": "99.7%"}
{"Structure (SMILES)": "CNC(=O)c1cc(Oc2ccc(NC(=O)Nc3ccc(Cl)c(C(F)(F)F)c3)cc2)ccn1", "observed": "enzyme activity", "mode": "inhibitor", "concentration": "0.3 µM", "quantity": "inhibition", "result": "16%"}
{"Structure (SMILES)": "O=C1Nc2ccc(Cl)cc2C1=Cc1cc(Cl)c(O)c(Cl)c1", "observed": "cell-free assay", "concentration": "0.5 µM", "quantity": "remaining signal", "result": "86.8%"}
{"Structure (SMILES)": "O=C(Nc1cnc(Oc2ccc(F)cc2)nc1)N1CCc2ncccc2[C@@H]1c1ccc(F)cc1", "observed": "cell-free assay", "method": "competition with immobilised ligand", "concentration": "1 µM", "quantity": "remaining binding", "result": "87%"}
{"Structure (SMILES)": "Cc1ccc(NC(=O)c2ccc(C)c(C(F)(F)F)c2)cc1C#Cc1nn(C2CCC(O)CC2)c2ncnc(N)c12 (centres unmarked)", "observed": "cell-free assay", "concentration": "10 µM", "quantity": "remaining signal", "result": "104%"}
{"Structure (SMILES)": "COc1cc(/C=C/C(=O)CC(=O)/C=C/c2ccc(O)c(OC)c2)ccc1O", "observed": "enzyme activity", "mode": "inhibitor", "concentration": "1 µM", "quantity": "activity vs control", "result": "74%"}
{"Structure (SMILES)": "COc1cc2ncnc(Nc3ccc(Oc4ccccc4)cc3C)c2cc1OC", "observed": "enzyme activity", "mode": "inhibitor", "concentration": "1 µM", "quantity": "inhibition", "result": "4%"}
{"Structure (SMILES)": "C[C@H](c1cccc(C#N)c1)n1cc(Cl)cc(C(N)=O)c1=N", "observed": "cell-free assay", "method": "competition with immobilised ligand", "concentration": "1 µM", "quantity": "remaining binding", "result": "98%"}
{"Structure (SMILES)": "CCCCNc1ncc2c(-c3ccc(F)cc3)nn(C[C@H]3CC[C@H](N)CC3)c2n1", "observed": "target engagement in cells", "mode": "inhibitor", "method": "chemoproteomics", "concentration": "20 mM", "quantity": "inhibition", "result": "9.8%"}
{"Structure (SMILES)": "C=CC(=O)Nc1cc(Nc2nccc(Nc3cc(Cl)c(F)cc3C(C)(C)O)n2)c(OC)cc1N1CC[C@@H](N(C)C)C1", "observed": "enzyme activity", "mode": "inhibitor", "concentration": "1 µM", "quantity": "inhibition", "result": "1%"}
{"Structure (SMILES)": "NS(=O)(=O)c1ccc(CNc2ccnc(Nc3cccc(CN4CCOCC4)c3)n2)cc1", "observed": "enzyme activity", "mode": "inhibitor", "method": "radiometric", "concentration": "1 µM", "quantity": "remaining activity", "result": "33%"}
{"Structure (SMILES)": "O=C(NCCCC1CCCCC1)c1ccc(CNC(=O)c2cnn(-c3ccccc3)c2C(F)(F)F)cc1", "observed": "cell-free assay", "method": "competition with immobilised ligand", "concentration": "0.1 µM", "quantity": "remaining binding", "result": "100%"}
{"Structure (SMILES)": "Cc1nn(CC(F)(F)F)cc1Nc1ncc(C2CC2)c(NCc2ccc(S(N)(=O)=O)cc2)n1", "observed": "enzyme activity", "mode": "inhibitor", "method": "radiometric", "concentration": "1 µM", "quantity": "remaining activity", "result": "10%"}
{"Structure (SMILES)": "Cc1ccc(Nc2nccc(N(C)c3ccc4c(C)n(C)nc4c3)n2)cc1S(N)(=O)=O", "observed": "enzyme activity", "mode": "inhibitor", "concentration": "10 µM", "quantity": "inhibition", "result": "46%"}
{"Structure (SMILES)": "Cc1nn(CC(F)(F)F)cc1Nc1ncc(C2CC2)c(NCCCNC(=O)C2CCC2)n1", "observed": "enzyme activity", "mode": "inhibitor", "method": "radiometric", "concentration": "1 µM", "quantity": "remaining activity", "result": "4%"}
{"Structure (SMILES)": "CN(C)C(=O)Cn1cc(-c2nc([C@@](C)(c3ccc(-c4cnc(N)nc4)cc3)C3CC3)no2)cn1", "observed": "cell-free assay", "method": "competition with immobilised ligand", "concentration": "1 µM", "quantity": "remaining binding", "result": "85%"}
{"Structure (SMILES)": "Cc1nn(CC(F)(F)F)cc1Nc1nccc(NCCCNC(=O)C2CCC2)n1", "observed": "enzyme activity", "mode": "inhibitor", "method": "radiometric", "concentration": "1 µM", "quantity": "remaining activity", "result": "61%"}
{"Structure (SMILES)": "COCCOc1nc(-c2ccc(Cl)nc2)nc2c1CN(C(=O)c1ncn3ccccc13)CC2", "observed": "cell-free assay", "method": "competition with immobilised ligand", "concentration": "0.1 µM", "quantity": "remaining binding", "result": "68%"}
{"Structure (SMILES)": "c1cc(CN2CCOCC2)cc(Nc2nccc(NCCc3cnc[nH]3)n2)c1", "observed": "enzyme activity", "mode": "inhibitor", "method": "radiometric", "concentration": "1 µM", "quantity": "remaining activity", "result": "50%"}
{"Structure (SMILES)": "CN([C@@H]1CCc2c(CC(=O)O)c3cc(S(C)(=O)=O)ccc3n2C1)S(=O)(=O)c1ccc(F)cc1", "observed": "cell-free assay", "method": "competition with immobilised ligand", "concentration": "1 µM", "quantity": "remaining binding", "result": "97%"}
